Test results published in PMC11932705 (Results in chemistry, 2024).
Entries after “also recorded” stand apart in the source; their conditions may differ.

Tested on: adult S. mansoni
Test: Single-concentration phenotypic severity score assay on adult worms
Format: cell-based, Schistosoma mansoni
Conditions: severity score assay at 5 μM
Outline: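 Adult S. mansoni were exposed to test compound at 5 μM. Adherence, shape, density and mobility were scored visually at 2, 5, 24 and 48 h using a constrained set of phenotypic descriptors, each typically valued 1. The descriptor values were summed into a severity score from 0 (no activity) to 4 (maximal activity). Each compound was screened twice as a singleton and representative data are reported.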

SMILES	Antischistosomal activity in words
O=C(Nc1cccc(C(F)(F)F)c1)c1cccc(C(F)(F)F)c1 [compound 33, 3-(Trifluoromethyl)-N-(3-(trifluoromethyl)phenyl)benzamide]	potency is lost
O=C(Nc1cc(C(F)(F)F)cnn1)c1ccc(C(F)(F)F)cc1 [compound 49, 4-(Trifluoromethyl)-N-(5-(trifluoromethyl)pyridazin-3-yl)benzamide]	abolished activity; also recorded: inactive against the worm
